Most compounds without a hit are left out; they make up all but 4.6% or so of the library.
NCF1 inh – blocks human p47phox regulatory protein of NADPH oxidases; P14598; p47phox/p22phox peptide binding, fluorescence polarization, 2 h; inhibition, % at 24.7 µM; hit rate 0.53% among 220,000; AID 1274;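 active = inhibition above about 30%, limit read from the data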;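 also: 0% = p47phox with labelled peptide and 100% = labelled peptide alone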
Target sequence (P14598 whole entry, looked up): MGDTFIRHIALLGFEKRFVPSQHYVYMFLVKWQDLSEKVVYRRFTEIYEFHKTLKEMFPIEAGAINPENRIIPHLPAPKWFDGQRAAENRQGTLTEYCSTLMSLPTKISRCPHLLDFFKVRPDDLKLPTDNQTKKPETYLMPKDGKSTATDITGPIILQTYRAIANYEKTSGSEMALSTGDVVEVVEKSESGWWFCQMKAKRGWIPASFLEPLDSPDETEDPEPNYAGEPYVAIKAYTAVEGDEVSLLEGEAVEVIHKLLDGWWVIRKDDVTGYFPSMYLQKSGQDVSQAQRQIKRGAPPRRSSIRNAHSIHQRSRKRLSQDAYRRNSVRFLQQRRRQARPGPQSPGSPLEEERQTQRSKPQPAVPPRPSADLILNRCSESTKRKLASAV
RAM inhibit – blocks the yeast RAM network. S. cerevisiae dse1pr::URA3 reporter, 5-FOA growth OD615, 2 d; analog-sensitive cbk1-as2 kinase mutant strain. inhibition, % at 50 µM. hit rate 1.8% among 190,000. AID 868;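 active = inhibition above a set limit, 3 SD over mean compound inhibition, cut at about 8.4% in these data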;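 also: 0% = DMSO-only wells with no growth and 100% = 10 µM 1-NA-PP1 full growth; inhibition rescues growth on 5-FOA so higher OD means more RAM inhibition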
Arbovirus anti – arbovirus infection inhibition | AID 1251 | hit rate 0.37% among 200,000 | arbovirus infection cell-based antiviral screen | inhibition, % at 10 µM; in the data active = inhibition above about 30%
WT yeast gro inh – growth inhibition of WT yeast, mitochondrial fusion screen; hit rate 2.1% among 190,000; mitochondrial fusion phenotypic screen, WT strain; inhibition, % at 10 µM; AID 1362; in the data active = inhibition above about 58%; tested in S. cerevisiae
Hck Nef HTS – blocks Nef-activated human Hck kinase. hit rate 0.68% among 220,000. inhibition, % at 20 µM. AID 463187. Recombinant Hck-YEEI plus Nef, Z-Lyte FRET kinase assay;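 active = Hck-Nef kinase inhibition above about 50%, limit read from the data; inactive = inhibition below that limit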;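 also: 0% = DMSO with Hck plus Nef and 100% = Hck alone without Nef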
Calb biofilm kill – mixtures killing C. albicans biofilm; C. albicans biofilm persisters + clotrimazole, fluorescence viability; primary screen in compound mixtures of four per well; inhibition, % at 7.6 µM; hit rate 0.02% among 120,000; AID 1242;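 active = inhibition above 30.3% in the primary screen of four-compound pools, then above 30% when the compound was retested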;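 also: compounds exposed to preformed 24 h biofilms for 48 h; 0% = untreated biofilm control and 100% = clotrimazole plus chlorhexidine kill blank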
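Assay system: C. albicans biofilms / Medium: RPMI/MOPS medium, pH 7.0 / Schedule: biofilm formation 24 h, compound exposure 48 h, 37 °C / Measured by: Alamar Blue fluorescence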
RAM efflux-def – RAM network inhibitors in efflux-deficient yeast | S. cerevisiae efflux-deficient reporter strain, 5-FOA growth OD615, 2 days | AID 1305 | 1,200 tested, under 10 active | max inhibition, % | shares compounds with RAM inhibit; call rule not given here;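 also: plate controls were vehicle for no effect and reference inhibitor for full effect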
An asterisk follows results filed as active; · = no result shown.

SMILES | NCF1 inh | RAM inhibit | Arbovirus anti | WT yeast gro inh | Hck Nef HTS | Calb biofilm kill | RAM efflux-def
COc1cc(NC(=O)CSCc2cnn(-c3ccccc3)c2-n2cccc2)cc(OC)c1 | -19 | 20* | -8 | 30 | -1 | · | 2
Cc1[nH]c2ccccc2c1/C=N/Nc1ccc([N+](=O)[O-])cc1S(=O)(=O)Nc1ccc(Cl)cc1 | -34 | 14* | -9 | 50 | 4 | · | 4
C=CCOC(=O)C1=C(C)NC(C)=C(C(=O)OCC=C)C1/C=C/c1ccccc1 | 0 | 15* | -36 | 50 | 10 | · | 5
CCN1CCCc2cc(CN(CCN3CCOCC3)C(=S)Nc3ccc(OC)c(Cl)c3)ccc21 | -23 | 0 | -10 | -16 | 22 | 15 | ·
Cc1cccc(NC(=O)N2CCC(NC(=O)c3ccco3)CC2)c1 | -9 | 2 | 2 | -4 | 19 | 10 | ·
CC1CCCCN1S(=O)(=O)c1ccc(S(=O)(=O)N(Cc2ccccc2)Cc2ccco2)cc1 (centres undefined) | -21 | 14* | -4 | 0 | 0 | 10 | 3
CCc1ccc(N/C(SCc2cccc(F)c2)=C(/C#N)C(=O)NCc2ccco2)cc1 | -6 | 16* | -1 | 21 | 1 | · | 5
COC(=O)C1=CN(C2CC2)C=C(C(=O)OC)C1c1ccc(C(=O)OC)cc1 | -11 | 3 | 6 | 5 | 22 | · | ·
Cc1ccc(NC(=O)c2oc3ccc(S(=O)(=O)N4CCC5(CC4)OCCO5)cc3c2C)cc1C | -13 | 12* | 3 | 13 | 5 | 21 | 1
Cc1ccc(OCc2nnc(SCC(=O)Nc3ccc4c(c3)OCCO4)n2Cc2ccco2)cc1 | -23 | 12* | -2 | 5 | 2 | · | 1
COc1ccccc1C(NC(=O)C1CCCCC1)c1c(O)ccc2ccccc12 (centres undefined) | 1 | 12* | 9 | 2 | 4 | 6 | 5
CCN(CC(=O)Nc1ccc2c(c1)OCCO2)S(=O)(=O)c1ccc(C)cc1 | -12 | 0 | -5 | 46 | -10 | · | ·
COC(=O)c1cccc(NC(=S)NCc2ccc(Cl)cc2)c1 | -6 | 2 | 3 | 15 | 1 | · | ·
CC1(C)C2CCC1(C)C(OC(=O)C[n+]1ccccc1)C2 (centres undefined) | -9 | · | · | · | 20 | 13 | ·
CCC(C)(C)NC(=O)C(c1cccc(OC)c1OC)N(CCC(C)C)C(=O)CCC(=O)Nc1cc(C)on1 (centres undefined) | 0 | 0 | -7 | 0 | 22 | 12 | ·
COc1ccc(NC(=O)N2CCCC(c3nc(-c4ccc(C(C)C)cc4)no3)C2)cc1 (centres undefined) | -10 | 12* | -16 | 72* | 3 | · | 2
O=C(COc1ccccc1Cl)Nc1cc(Cl)ccc1Oc1ccccc1 | 0 | 14* | -10 | -10 | -1 | · | 4
CCCN(CCC)C(=O)c1ccc2c(=O)n(Cc3ccco3)c(=S)[nH]c2c1 | -7 | 25* | 1 | -2 | 19 | 9 | 1
O=C(O)Cc1cc(I)c(Oc2ccc(O)c(I)c2)c(I)c1 | -34 | 17* | 52* | -12 | 19 | 6 | 2
COc1cccc(-c2ccc(C#N)c(OC(=O)c3c(Cl)cccc3Cl)n2)c1 | -4 | 12* | -21 | 62* | -3 | · | 1
O=C(Nc1cccnc1Cl)c1ccc2c(Cl)c3c(nc2c1)CCC3 | 5 | 12* | -8 | 17 | -1 | 6 | 4
CCOC(=O)C(C)Sc1nc2c(c(-c3cccs3)c1C#N)CCC2 (centres undefined) | -14 | 12* | 10 | 30 | 6 | 5 | 4
O=C(CSc1nc(-c2ccccc2)cs1)Nc1ccccc1[N+](=O)[O-] | -2 | 13* | -1 | 5 | 3 | 13 | 3
O=C(N/N=C1\C2CN3CCN(C2)CC1(c1ccccc1)C3)Nc1ccccc1 | -17 | 2 | -3 | -11 | 4 | 12 | ·
O=C(c1ccc2c(=O)n3c(nc2c1)CCCCC3)N1CCc2ccccc21 | -8 | · | · | · | 21 | 24 | ·
SMILES | NCF1 inh | RAM inhibit | Arbovirus anti | WT yeast gro inh | Hck Nef HTS | Calb biofilm kill | RAM efflux-def
CC(=O)c1ccc(N(C(=O)c2csnn2)C(C(=O)NC(C)(C)C)c2cccs2)cc1 (centres undefined) | -8 | 2 | -2 | -15 | 15 | 7 | ·
O=C(NNC(=O)C1CCN(c2ncccn2)CC1)c1ccncc1 | -1 | 0 | -3 | -10 | 14 | 2 | ·
O=C1CCC(/C=C/c2ccccc2)=NN1Cc1ccc(Cl)c(Cl)c1 | -7 | 13* | -7 | 38 | 1 | · | 4
COc1ccc(NC(=O)C23CC4CC(C2)CC(c2ccccc2)(C4)C3)c(OC)c1 | -1 | 13* | 17 | 21 | 0 | 18 | 4
CC(=C\c1ccccc1)/C=C1/SC(=S)N(C(C(=O)O)C(C)C)C1=O (centres undefined) | -7 | 21* | 21 | 2 | 30 | 3 | 4
CCCCOCCCNC(=O)CC(C)c1ccccc1 (centres undefined) | -6 | 0 | -2 | 6 | -1 | 0 | ·
CCCCNC(=O)Nc1ccccc1CC | -5 | · | · | · | 17 | 8 | ·
O=C(C(Sc1ccccc1)c1ccccc1)N1CCN(c2ccccc2)CC1 (centres undefined) | -4 | 21* | -1 | 32 | 1 | 8 | 2
Cc1ccc2[nH]c(C(=O)O)c(NC(=O)CN3CCN(c4cccc(C)c4C)CC3)c2c1 | -6 | 2 | 4 | -2 | 1 | · | ·
Cc1cc(NC(=O)NN2CCOCC2)nn1-c1c(Cl)cccc1Cl | -2 | · | · | · | 8 | 22 | ·
Cc1sc2nc(SCc3ccccc3)n(Cc3ccco3)c(=O)c2c1C | -9 | 13* | 3 | -1 | 0 | · | 4
COc1ccc(NC(=O)CCc2nc(-c3ccccc3F)no2)cc1 | -9 | 0 | 1 | 14 | 1 | · | ·
CN(C)CCNC(=O)COc1ccc(Cl)cc1Cl | -5 | 2 | 5 | -21 | 1 | 4 | ·
CC(C)(C)OC(=O)COc1cc(O)c2c(=O)cc(-c3ccccc3)oc2c1 | -7 | 12* | 7 | 9 | 8 | 3 | 2
C=CCN1C(=O)/C(=C/c2ccc(OC(C)=O)c(OCC)c2[N+](=O)[O-])SC1=S | -86 | 12* | -6 | 97* | 26 | 4 | 2
CC1(C)CC(=O)c2cn3nc(C(F)(F)F)nc3nc2C1 | -5 | 0 | -3 | -6 | -24 | · | ·
CCOc1cc(NC(=O)c2ccccn2)c(OCC)cc1NC(=O)c1ccc(C)cc1 | -2 | 12* | 1 | · | 14 | -16 | 2
CCc1cc(=O)oc2cc(C)c(CN3CCCCC3)c(O)c12 | -6 | -1 | 12 | 8 | 0 | · | ·
COCCCNc1nc(SCc2ccccc2)nc2sc3c(c12)CCC3 | -40 | 16* | 8 | 42 | 1 | · | 6
O=C1CCC(/C=C/c2ccccc2)=NN1Cc1ccccc1Cl | -16 | 23* | -18 | 60* | 2 | · | 1
O=C(Oc1ccc(-n2cnnn2)cc1)c1ccccc1 | 6 | 0 | -2 | -6 | 3 | 22 | ·

Source: PubChem BioAssay
